# From PubChem BioAssay
# An excerpt weighted towards active compounds, which were near 2.6% of everything screened.
# Ecoli rRNA inh – inhibits bacterial ribosomal RNA function over humanized ribosomes | E. coli WT GFP vs humanized-ribosome RFP mutants, fluorescence, 24 h; stronger effect = lower value; DMSO median 0, no signal -100 | GFP signal change (wild-type ribosome), % (concentration not given with the values) | 350,000 compounds, 1.6% hits;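 active means significant combined selectivity score with lowered wild-type GFP, culture density cut under 30%, mutant RFP and density less affected; inactive means any of these conditions unmet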
# PvdQ acylase – P. aeruginosa PvdQ acylase inhibition. purified PvdQ acylase, fluorescence plate reader. inhibition, % at 10 µM. 340,000 compounds, 0.063% hits. AID 488965; in the data active means inhibition above about 30%, passing the limit was not always enough;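 further: 0% = vehicle neutral wells and 100% = reference inhibitor wells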
# XiGFP reactiv – X-chromosome reactivation activator; XiGFP mouse fibroblasts, % GFP-positive cells imaging, 3 d; cells co-treated with 5-aza-dC sensitizer; scaled so ellipticine positive control = 100%; 360,000 compounds, 0.055% hits; activation, % at 7.58 µM; AID 743238;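 active means mean normalized replicate activation at least 10% and every replicate at or above 10%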;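 further: 0% = median of on-plate neutral control wells and 100% = ellipticine 6 µM median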
#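 System: 68-5-11 XiGFP fibroblast line | Buffer or medium: DMEM containing 5-aza-dC | Compound: Single point | Times: Compounds 3 days, fix/stain 15 min at room temperature | Benchmarks: Positive control ellipticine, 6 µM final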
# SR-BI DiI inh – inhibitors of mouse SR-BI mediated HDL lipid uptake; inhibition, % at 12.5 µM; 320,000 compounds, 0.96% hits; ldlA[mSR-BI] CHO cells, DiI-HDL uptake fluorescence, 3 h;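 active means mean replicate inhibition of at least 70% and a set share of replicates each scoring 70 or more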;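 further: 0% = median of neutral control wells and 100% = median of positive control wells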
# Target sequence (Q61009 whole entry, looked up): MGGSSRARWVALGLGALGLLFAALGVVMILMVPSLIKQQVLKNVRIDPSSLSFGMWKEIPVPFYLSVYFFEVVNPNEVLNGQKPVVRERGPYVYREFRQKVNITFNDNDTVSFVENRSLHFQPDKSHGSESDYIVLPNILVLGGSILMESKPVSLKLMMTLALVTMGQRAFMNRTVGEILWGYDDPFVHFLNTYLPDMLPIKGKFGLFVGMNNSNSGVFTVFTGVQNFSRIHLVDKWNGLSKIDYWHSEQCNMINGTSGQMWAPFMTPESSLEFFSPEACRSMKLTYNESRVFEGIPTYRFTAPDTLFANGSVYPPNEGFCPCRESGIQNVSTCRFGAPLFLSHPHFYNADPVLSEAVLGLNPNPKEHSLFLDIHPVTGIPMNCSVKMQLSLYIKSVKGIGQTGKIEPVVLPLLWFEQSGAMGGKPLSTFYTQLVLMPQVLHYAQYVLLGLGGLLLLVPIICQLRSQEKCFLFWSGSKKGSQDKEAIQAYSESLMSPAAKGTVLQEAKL
# SR-BI DiI-HDL act – activators of SR-BI mediated HDL lipid uptake; activation, % at 12.5 µM; 320,000 compounds, 0.096% hits; CHO ldlA[mSR-BI] cells, DiI-HDL uptake fluorescence, 3 h; 100 = double the neutral-control signal;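 active means mean replicate activation of at least 60% and every replicate at or above 60%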;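 further: 0% = median plate neutral-control signal and 100% = twice that signal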
#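 Test system: SR-BI-overexpressing, LDLR-lacking CHO cells; Medium: Ham's F12 with 0.5% BSA, HEPES 25 mM, pH 7.4; Schedule: 3 h, 37 °C; Technique: bottom-read fluorescence, 550/595 nm.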
# dFosB activator – enhances mouse delta FosB homodimer DNA binding; P13346; purified delta FosB, TAMRA-CDK5 oligo fluorescence polarization; percent of positive-control signal above neutral wells; activation, % at 25 µM; 340,000 compounds, 0.99% hits; AID 493131;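 active means mean activation above about 17%, with every replicate also reaching it, limit read from the data, passing the limit was not always enough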
# * = called active by the depositor; i = inactive; ? = inconclusive; · = not tested or not shown; ! = a repeat was not active.
SMILES,Ecoli rRNA inh,PvdQ acylase,XiGFP reactiv,SR-BI DiI inh,SR-BI DiI-HDL act,dFosB activator
O=C(O)c1ccc(N/N=C/c2ccc(-c3cccc(Cl)c3)o2)cc1,-39*,-13,0,18,-18,-3
CCOc1cc(CNc2ccccc2)cc(Br)c1OCC(=O)NC(C)(C)C,·,-1,·,-5,5,-9
N/C(=N\OC(=O)Cc1ccc(Cl)cc1)c1ccncc1,-22*,-10,0,-14,14,-7
O=C(CCCC(=O)c1ccc(O)cc1)c1ccc(O)cc1,-19,-10,0,10,-10,-12
O=C(Nc1ccc(N2CCOCC2)c(S(=O)(=O)Nc2ccccc2Cl)c1)c1ccc(F)cc1,2,7,0,40,-40,-3
Cc1ccccc1-c1nc(CS(=O)(=O)CC(=O)N(C)C2CCCCC2)c(C)o1,-5,-6,0,-9,9,-15
CC(C)C[C@@]12C(=O)N(c3cccc(F)c3)C(=O)N1[C@H](c1ccc(Br)cc1)[C@@H]1C(=O)N(C(C)(C)C)C(=O)[C@@H]12,·,6,0,-23,23,-1
COC(=O)C(C)Oc1cc(OC(C)C(=O)OC)c2c(-c3ccccc3)cc(=O)oc2c1 (configuration not stated),-24*,-13,0,·,·,-14
COc1cnc(-c2ccccc2)nc1Oc1cccc(C)c1C,·,-8,·,0,0,5
CCN1/C(=C\C(=S)Nc2ccccc2)Sc2ccccc21,·,-10,0,81*,-81,4
CCc1cc(Br)ccc1NC(=S)NCCc1ccccc1,-54,-18,0,76*,-76,-7
O=S(=O)(Nc1ccc(Br)cc1)c1cccc2cccnc12,-26*,-2,0,4,-4,2
COc1cccc(C(=O)Nc2ccc3c(c2)C(=O)N(C)C[C@@H](OC)[C@@H](C)CN(C(C)=O)[C@@H](C)CO3)c1,-3,·,0,·,·,·
Cc1ccc(S(=O)(=O)Nc2ccc3c(c2)C(=O)N([C@H](C)CO)C[C@H](C)[C@H](CN(C)Cc2ccc(Oc4ccccc4)cc2)O3)cc1,2,·,0,·,·,·
COC(=O)c1ccccc1CSc1nsc(/C=C/N(C)C)c1C#N,-13,-6,·,101*,-101,-8
N#CCN1C(=S)N=C(Nc2cccc(Cl)c2)C12CCCCC2,·,-15,·,-7,7,3
C[C@H]1CN([C@@H](C)CO)C(=O)c2cccc(NC(=O)c3nc4ccccc4s3)c2O[C@H]1CN(C)C(=O)Nc1ccccc1,-3,·,0,·,·,·
COc1ccc(C(=O)Nc2ccc(OC)c([N+](=O)[O-])c2)cc1Br,·,-1,0,68,-60,10
CCOc1c(Br)cc(Br)cc1/C=C1\SC(N)=NC1=O,-3,0,0,25,-25,25*
O=C(C[C@@H]1C[C@@H]2c3cc(NC(=O)C4CCOCC4)ccc3O[C@@H]2[C@@H](CO)O1)NCc1ccccn1,3,·,0,·,·,·
CN(/N=C/c1cc(Br)cc(Br)c1O)c1ccccc1,6,-16,0,-13,13,-6
O=C1Nc2ccccc2/C1=N\N=C\C1=C(N2CCOCC2)C(=C\c2ccccc2)/CC1,·,-7,·,128*,-128,0
Cc1ccc(NC(=O)c2ccc(=O)[nH]c2)cc1S(=O)(=O)N1CCCCCC1,-16,-10,?,80*,-80,-17
Cc1ccc(C(C(=O)NC2CCCC2)N(CCCO)C(=O)Cn2nnc(-c3ccc(C)o3)n2)cc1 (configuration not stated),3,2,0,·,·,-4
CC1CCc2c(sc(NC(=O)CSc3ncn[nH]3)c2C#N)C1 (configuration not stated),-19*,-36,0,3,-3,-6
SMILES,Ecoli rRNA inh,PvdQ acylase,XiGFP reactiv,SR-BI DiI inh,SR-BI DiI-HDL act,dFosB activator
CSc1ccc2c(c1)C(N1CCN(C)CC1)Cc1ccccc1S2 (configuration not stated),-33,-11,0,26,-26,19*!
C[C@@H]1CN([C@H](C)CO)C(=O)c2cc(NC(=O)Nc3ccc(F)cc3)ccc2O[C@@H](C)CCCCO[C@@H]1CN(C)C(=O)NC1CCCCC1,0,·,0,·,·,·
COc1ccc(C#Cc2ccc([C@@H]3[C@H]4CN(C(=O)Nc5cccc(F)c5)CCCCN4[C@H]3CO)cc2)cc1,4,·,0,·,·,·
COc1ccc(NC(=S)NCc2ccc(Cl)cc2)c(OC)c1,-10,-1,0,-5,5,-3
O=C(C=Cc1ccccc1)c1cccs1,-22*,-9,0,0,0,-4
O=C(COC(=O)c1c(Cl)cccc1Cl)Nc1ccccc1Br,-23,-8,0,9,-9,-8
COc1ccc(Cl)cc1NC(=O)CN(C)S(=O)(=O)c1cccs1,-32*,-15,0,·,·,-6
COc1cccc(/C=N/NC(=O)c2nc(-c3ccccc3)cc(-c3ccccc3)n2)c1O,·,3,0,106*,-106,1
COC(=O)c1ccccc1NC(=O)C1CCCN(S(=O)(=O)c2ccccc2)C1 (configuration not stated),·,1,·,2,-2,-13
O=C(CCNC(=O)c1ccc(Br)cc1)Nc1nccs1,8,-9,0,14,-14,-9
Cc1cc(C(c2ccc(O)cc2)c2cc(C)c(O)cc2C)c(C)cc1O,-37*,-9,0,-8,8,6
O=C(O)c1ccc(Nc2nc(-c3ccc([N+](=O)[O-])cc3)nc3ccccc23)cc1,-21*,3,0,14,-14,-8
O=C(NN1C(=O)/C(=C/c2ccc(O)c(O)c2)SC1=S)c1ccccc1,-31*,-5,0,48,-48,7
CCC(=O)N1[C@@H]2c3cccc(=O)n3C[C@@H]2[C@@H](CO)[C@@H]1C(=O)NC1CCC1,-4,·,0,·,·,·
Oc1ccccc1-c1nc(NC2CCCC2)c2ccccc2n1,11,-9,0,82*,-82,-11
O=C(O)C(C(O)c1ccc([N+](=O)[O-])cc1)[n+]1ccccc1 (configuration not stated),6,-10,0,-14,14,-2
NC(=NCCCCCCN=C(N)/N=C(\N)Nc1ccc(Cl)cc1)/N=C(\N)Nc1ccc(Cl)cc1,·,-8,0,-92,92*!,6
COc1ccccc1CCNC(=O)C1CCN(c2nnc(C)c3c(C)n(-c4ccc(C)cc4)nc23)CC1,1,-5,0,80*,-80,1
CCOc1cc2[nH]c(=S)n(C3CCN(Cc4ccccc4)CC3)c(=O)c2cc1OCC,6,-5,0,75*,-75,-6
CCOC(=O)C1CCN(C2=C(NS(=O)(=O)c3ccc(Br)cc3)C(=O)c3ccccc3C2=O)CC1,-38*,-8,0,17,-17,-8
COc1cc(Cl)c(C)cc1NC(=O)CSc1cc(Cl)ccc1Cl,9,-13,0,82*,-82,-6
